Experimental data: paper PMC9948766 (Science translational medicine, 2022)
Like-named read-outs stand apart in the source and are kept apart here.

Columns and labels:
[1] = Pharmacokinetics and biodistribution of ^125I-RLX after intraarticular injection; set-up: species or system Sprague Dawley rats; conditions: rat, in vivo
[2] = Circular dichroism of RLX secondary structure; format: physicochemical
[3] = tested on: mouse models of myocardial infarction; conditions: cited from earlier work
[4] = humans, intravenous injection; cited from earlier work
[5] = cited from earlier work
[6] = tested on: atraumatic rat model of shoulder arthrofibrosis; test: Histological assessment of rat shoulder joints; format: in vivo, Sprague Dawley rats
Procedure, shortened: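 Female Sprague Dawley rats with contracted shoulders receiving intraarticular doses (repeated 2 μg/kg injections or saline; or single 10 μg/kg microparticles or unloaded particles at equivalent PLGA mass) from remobilization. Joints fixed and decalcified at 14 or 56 days; coronal sections stained with H&E, Masson's Trichrome, Safranin O. Immune activation scored on H&E; axillary pouch thickness measured; n=5; mean ± STDev; ANOVA.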

Substance: human relaxin-2 [RLX]
- CL [1]: 20.6 (15.1, 31.8) (mL/kg)·hr
- average plasma exposure, Cavg [1]: 2.05 ng/mL/h
- clearance at the time of dose re-administration [1]: > 99%
- maximum plasma exposure, Cmax [1]: 0.016 µg/mL
- t1/2-α [1]: 0.954 (0.852, 1.15) h
- t1/2-α (effective synovial half-life) [1]: 0.305 (0.280, 0.346) h
- alpha helical structure (CD) after encapsulation processing ([2]; after organic solvents, mechanical and thermal forces of encapsulation): maintenance of the alpha helical structure
- alpha helical structure (CD, negative peaks at 208 and 222 nm) after extended incubation ([2]; long-term incubation at 37 °C): maintenance of the alpha helical structure
- bioactive average plasma exposure concentration, Cavg [3]: 20 to 40 ng/mL
- half-life [4]: 1.6 h
- toxicological profile ([5]; acute heart failure, 30 μg/kg/day continuous IV infusion over 48 hr): favorable toxicological profile
- toxicological profile ([5]; induction of labor, 75μg/kg/day continuous IV infusion over 24 hr): favorable toxicological profile
- inflammatory infiltrate, histological scoring ([6]; 14 days post-treatment, n=5): negligible inflammation
- joint architecture ([6]; 56 days after remobilization, H&E, Masson's Trichrome): restored delineation of the humeral head and glenoid surface, absence of fibrotic adhesions
- inflammatory infiltrate, histological scoring ([6]; 56 days post-treatment, n=5): negligible inflammation
- synovial membrane thickness in the axillary pouch ([6]; 56 days, n=5): restoration to baseline values
